# From article PMC7797712 (Medicinal Chemistry Research, 2021)
# Tested on: cytoplasmic HBV-DNA replication in AML12HBV10 cells
# Assay: Antiviral assay in AML12HBV10 cells
# Type: cell-based, hepatitis B virus
# Settings: AML12HBV10 cells; SAR statement of the text
# Procedure, shortened: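 AML12-derived mouse hepatocyte line carrying a tetracycline-inducible, envelope-deficient HBV genome; seeded at 2 × 10^4 cells/well in tetracycline-free medium. Next day, mock or twofold serial dilution (10 to 0.08 µM) for 48 h. Cells lysed in Tris-HCl pH 7.5/EDTA/NaCl/1% NP-40. Half the lysate NaOH-denatured, neutralised, dot-blotted and hybridised with 32P-labelled HBV minus-strand riboprobe. Phosphorimager quantification; EC50 = concentration reducing HBV DNA by 50%.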
row,SMILES,"Anti-HBV potency compared with 27 (58031), in words"
1,"O=C(NC1CN(C(=O)Nc2ccc(F)c(Cl)c2)CN(Cc2ccc(F)cc2F)C1=O)c1ccc(F)cc1F (centres unmarked) [Compound 53, N-(3-chloro-4-fluorophenyl)-5-(2,4-difluorobenzamido)-3-(2,4-difluorobenzyl)-4-oxotetrahydropyrimidine-1(2H)-carboxamide]",comparable or slightly better potencies
2,"O=C1CCN(C(=O)Nc2ccc(F)c(Cl)c2)CN1CC1CN(c2ccccc2)C(=O)O1 (centres unmarked) [Compound 33, N-(3-chloro-4-fluorophenyl)-4-oxo-3-((2-oxo-3-phenyloxazolidin-5-yl)methyl)tetrahydropyrimidine-1(2H)-carboxamide]",failed to improve the potencies
3,"O=C1CCN(C(=O)Nc2cc(Cl)c(F)c(Cl)c2)CN1Cc1ccc(F)cc1F [Compound 42, N-(3,5-dichloro-4-fluorophenyl)-3-(2,4-difluorobenzyl)-4-oxotetrahydropyrimidine-1(2H)-carboxamide]",reduced the activities
4,"O=C1CCN(C(=O)Nc2ccc(F)c(Cl)c2)CN1Cc1ccncc1 [Compound 29, N-(3-chloro-4-fluorophenyl)-4-oxo-3-(pyridin-4-ylmethyl)tetrahydropyrimidine-1(2H)-carboxamide]",less active
5,"COc1ccc(CN2CN(C(=O)Nc3ccc(F)c(Cl)c3)CCC2=O)c(OC)c1 [Compound 28, N-(3-chloro-4-fluorophenyl)-3-(2,4-dimethoxybenzyl)-4-oxotetrahydropyrimidine-1(2H)-carboxamide]",slightly weaker potency
6,"O=C1CCN(C(=O)Nc2cccc(Cl)c2)CN1Cc1ccc(F)cc1F [Compound 35, N-(3-chlorophenyl)-3-(2,4-difluorobenzyl)-4-oxotetrahydropyrimidine-1(2H)-carboxamide]",comparable activities
7,"O=C(Nc1ccc(F)c(Cl)c1)N1CC(c2ccccc2)C(=O)N(Cc2ccc(F)cc2F)C1 (centres unmarked) [Compound 50, N-(3-chloro-4-fluorophenyl)-3-(2,4-difluorobenzyl)-4-oxo-5-phenyltetrahydropyrimidine-1(2H)-carboxamide]",comparable or slightly better potencies
8,"O=C1C2CCCC2N(C(=O)Nc2ccc(F)c(Cl)c2)CN1Cc1ccc(F)cc1F (centres unmarked) [Compound 49, N-(3-chloro-4-fluorophenyl)-3-(2,4-difluorobenzyl)-4-oxooctahydro-1H-cyclopenta[d]pyrimidine-1-carboxamide]",diminished the activities only by two to threefold
9,"O=C(Nc1ccc(F)c(Cl)c1)N1CC(Cc2ccccc2)C(=O)N(Cc2ccc(F)cc2F)C1 (centres unmarked) [Compound 51, 5-benzyl-N-(3-chloro-4-fluorophenyl)-3-(2,4-difluorobenzyl)-4-oxotetrahydropyrimidine-1(2H)-carboxamide]",diminished the activities only by two to threefold
10,"O=C1CC(CN2CCC(F)(F)CC2)N(C(=O)Nc2ccc(F)c(Cl)c2)CN1Cc1ccc(F)cc1F (centres unmarked) [Compound 46, N-(3-chloro-4-fluorophenyl)-3-(2,4-difluorobenzyl)-6-((4,4-difluoropiperidin-1-yl)methyl)-4-oxotetrahydropyrimidine-1(2H)-carboxamide]",deteriorated the potency
11,"Cc1ccc(S(=O)(=O)NC2CN(C(=O)Nc3ccc(F)c(Cl)c3)CN(Cc3ccc(F)cc3F)C2=O)cc1 (centres unmarked) [Compound 54, N-(3-chloro-4-fluorophenyl)-3-(2,4-difluorobenzyl)-5-(4-methylphenylsulfonamido)-4-oxotetrahydropyrimidine-1(2H)-carboxamide]",comparable or slightly better potencies
12,"O=C1CCN(C(=O)Nc2cc(F)c(F)c(F)c2)CN1Cc1ccc(F)cc1F [Compound 40, 3-(2,4-difluorobenzyl)-4-oxo-N-(3,4,5-trifluorophenyl)tetrahydropyrimidine-1(2H)-carboxamide]",reduced the activities
13,"CC1(C)CN(C(=O)Nc2ccc(F)c(Cl)c2)CN(Cc2ccc(F)cc2F)C1=O [Compound 48, N-(3-chloro-4-fluorophenyl)-3-(2,4-difluorobenzyl)-5,5-dimethyl-4-oxotetrahydropyrimidine-1(2H)-carboxamide]",diminished the activities only by two to threefold
14,"C=CC(=O)NC1CN(C(=O)Nc2ccc(F)c(Cl)c2)CN(Cc2ccc(F)cc2F)C1=O (centres unmarked) [Compound 55, 5-acrylamido-N-(3-chloro-4-fluorophenyl)-3-(2,4-difluorobenzyl)-4-oxotetrahydropyrimidine-1(2H)-carboxamide]",comparable or slightly better potencies
15,"O=C1CCN(C(=O)Nc2cc(F)c(F)cc2Cl)CN1Cc1ccc(F)cc1F [Compound 41, N-(2-chloro-4,5-difluorophenyl)-3-(2,4-difluorobenzyl)-4-oxotetrahydropyrimidine-1(2H)-carboxamide]",reduced the activities
16,"O=C1CCN(C(=O)Nc2ccc(F)c(Cl)c2)CN1Cc1ccccn1 [Compound 30, N-(3-chloro-4-fluorophenyl)-4-oxo-3-(pyridin-2-ylmethyl)tetrahydropyrimidine-1(2H)-carboxamide]",less active
17,"CC1CC(=O)N(Cc2ccc(F)cc2F)CN1C(=O)Nc1ccc(F)c(Cl)c1 (centres unmarked) [Compound 44, N-(3-chloro-4-fluorophenyl)-3-(2,4-difluorobenzyl)-6-methyl-4-oxotetrahydropyrimidine-1(2H)-carboxamide]",reduced activity
18,"O=C1CC(CN2CCC(F)(F)C2)N(C(=O)Nc2ccc(F)c(Cl)c2)CN1Cc1ccc(F)cc1F (centres unmarked) [Compound 47, N-(3-chloro-4-fluorophenyl)-3-(2,4-difluorobenzyl)-6-((3,3-difluoropyrrolidin-1-yl)methyl)-4-oxotetrahydropyrimidine-1(2H)-carboxamide]",deteriorated the potency
19,"O=C(Nc1ccc(F)c(Cl)c1)N1CC(n2cc(C3CC3)nn2)C(=O)N(Cc2ccc(F)cc2F)C1 (centres unmarked) [Compound 52, N-(3-chloro-4-fluorophenyl)-5-(4-cyclopropyl-1H-1,2,3-triazol-1-yl)-3-(2,4-difluorobenzyl)-4-oxotetrahydropyrimidine-1(2H)-carboxamide]",comparable or slightly better potencies
20,"O=C1CCN(C(=O)Nc2ccc(F)c(C(F)F)c2)CN1Cc1ccc(F)cc1F [Compound 36, 3-(2,4-difluorobenzyl)-N-(3-(difluoromethyl)-4-fluorophenyl)-4-oxotetrahydropyrimidine-1(2H)-carboxamide]",comparable activities
21,"O=C1CCN(C(=O)Nc2ccc(F)c(Cl)c2)CN1CC1CCN(c2ccccc2)C1 (centres unmarked) [Compound 32, N-(3-chloro-4-fluorophenyl)-4-oxo-3-((1-phenylpyrrolidin-3-yl)methyl)tetrahydropyrimidine-1(2H)-carboxamide]",failed to improve the potencies
22,"O=C1CCN(C(=O)NCc2ccccc2F)CN1Cc1ccc(F)cc1F [Compound 43, 3-(2,4-difluorobenzyl)-N-(2-fluorobenzyl)-4-oxotetrahydropyrimidine-1(2H)-carboxamide]",not tolerated
23,"O=C1CC(Cc2cc(F)c(F)cc2F)N(C(=O)Nc2ccc(F)c(Cl)c2)CN1Cc1ccc(F)cc1F (centres unmarked) [Compound 45, N-(3-chloro-4-fluorophenyl)-3-(2,4-difluorobenzyl)-4-oxo-6-(2,4,5-trifluorobenzyl)tetrahydropyrimidine-1(2H)-carboxamide]",deteriorated the potency

# Same assay, conditions: Hepatitis B virus, AML12HBV10, 48 h, read-out: EC50 (50% inhibitory concentration of cytoplasmic HBV-DNA replication)
row,SMILES,EC50
1,"O=C1CCN(C(=O)Nc2ccc(F)c(Cl)c2)CN1Cc1ccc(F)cc1 [Compound 21, N-(3-chloro-4-fluorophenyl)-3-(4-fluorobenzyl)-4-oxotetrahydropyrimidine-1(2H)-carboxamide]",2.02 µM
2,"O=C1CCN(C(=O)Nc2ccc(F)c(Cl)c2)CN1CCc1ccc(F)cc1 [Compound 22, N-(3-chloro-4-fluorophenyl)-3-(4-fluorophenethyl)-4-oxotetrahydropyrimidine-1(2H)-carboxamide]",5.08 µM

# Target: HBV core protein (Hepatitis B virus genotype D subtype ayw, UniProt P03146)
# Sequence (P03146 whole entry): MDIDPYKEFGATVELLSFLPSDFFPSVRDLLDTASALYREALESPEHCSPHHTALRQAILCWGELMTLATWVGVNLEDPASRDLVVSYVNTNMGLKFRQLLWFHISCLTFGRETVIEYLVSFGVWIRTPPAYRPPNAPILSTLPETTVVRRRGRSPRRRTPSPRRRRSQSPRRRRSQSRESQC
# Assay: Western blot assay of HBV core protein dephosphorylation in AML12HBV_DE11 cells
# Type: cell-based
# Settings: 30 h, ENAN-34017 2 µM, Bay 41-4109 2 µM, entecavir 1 µM
# Procedure, shortened: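 Controls: cells kept with tetracycline, or tetracycline-free and mock treated. Test cells tetracycline-free, treated 30 h, then lysed in LDS loading buffer and boiled 100 °C for 20 min. Run on 12% Bis-Tris gel in MOPS buffer, transferred to PVDF. Hyper-phosphorylated and dephosphorylated/hypophosphorylated core protein detected by western blot; β-actin loading control.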
row,SMILES,Effect on Cp dephosphorylation
1,"C=C1[C@H](CO)[C@@H](O)C[C@@H]1n1cnc2c(=O)[nH]c(N)nc21 [entecavir, reference compound]",did not affect Cp dephosphorylation
